NF-kB neuron act – NF-kB expression increase, human neuronal cells | fold change at 12.5 µM | actives 1.6% (n = 190,000) | NF-kB reporter expression; hits give high values | AID 1239; in the data active means fold change above about 3.3
FLuc stim CS – firefly luciferase counter-screen for stimulation assays. ATPlite luciferase biochemical, luminescence, 10 min; 0 = ATP-free wells, 1 = DMSO control. activation factor at 10 µM. 200,000 tested, under 10 active. AID 1027;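 active means luciferase activation factor, scaled between plate controls, of at least 2 with compound at 10 µM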
Target sequence (P08659 whole entry, looked up): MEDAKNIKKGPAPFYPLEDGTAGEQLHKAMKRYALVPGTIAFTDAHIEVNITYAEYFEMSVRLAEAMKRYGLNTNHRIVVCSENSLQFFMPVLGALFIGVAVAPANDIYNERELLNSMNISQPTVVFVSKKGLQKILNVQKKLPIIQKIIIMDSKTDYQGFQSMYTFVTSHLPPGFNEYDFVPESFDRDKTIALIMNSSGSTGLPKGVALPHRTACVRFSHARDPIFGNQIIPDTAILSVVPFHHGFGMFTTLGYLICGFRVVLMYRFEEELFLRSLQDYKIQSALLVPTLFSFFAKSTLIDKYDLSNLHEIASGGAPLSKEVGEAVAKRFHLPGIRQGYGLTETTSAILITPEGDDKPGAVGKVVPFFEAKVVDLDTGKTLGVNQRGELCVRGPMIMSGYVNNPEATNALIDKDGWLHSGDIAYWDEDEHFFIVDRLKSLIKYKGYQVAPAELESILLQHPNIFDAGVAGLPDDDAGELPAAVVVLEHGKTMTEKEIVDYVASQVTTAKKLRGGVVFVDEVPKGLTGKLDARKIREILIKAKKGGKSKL
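Assay system – cell-free luciferase reagent · Medium – PBS-based ATP solution · Dosing – test compounds dosed from 2 mM stocks in 100% DMSO · Timing – 10 min, room temperature · Technique – light output (luminescence) · Measure – luminescence gain marking luciferase activators · Controls – No-ATP low control, compound-free enzyme-plus-ATP high control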
SDO1 yeast rescue – sdo1-depleted yeast growth rescue. S. cerevisiae sdo1-depleted JHY4D growth rescue, OD600 30 h; hits give high values; pdr5 snq2 efflux-pump mutant strain. actives 0.21% (n = 140,000). z-score at 10 µM;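 active means z-score above 3 at both the 24 hr and the 30 hr optical density reads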;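 further: z-score against mean and SD of all compound wells on the same plate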
FLuc inhib CS – counter-screen for luciferase assay inhibitors: firefly luciferase inhibition. inhibition, % at 10 µM. AID 1006. actives 1.5% (n = 200,000). ATPLite firefly luciferase biochemical luminescence, 10 min. P08659;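 active means inhibition above about 50% when tested at 10 µM, limit read from the data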
APP 5'UTR act – APP 5'UTR luciferase reporter activation. SH-SY5Y APP 5'UTR luciferase reporter, luminescence; zero percent = DMSO vehicle wells. activation, % at 2 µM. actives 1% (n = 190,000). AID 1276;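 active means activation above a set limit, based on mean plus 3 SD of controls, cut at about 140% in these data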
STAT1 act – STAT1 signaling activation; activation (% of control), % at 5.5 µM; actives 2.6% (n = 200,000); NIH 3T3 STAT1-luciferase reporter, IFN-gamma, luminescence; 100% = IFN-gamma alone, no compound;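 active means activation above the screen-wide mean activation plus 3 SD, cut at about 130% in these data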;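 further: raw ratio to IFN-gamma control signal so 100% means no change and 0% no light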
An asterisk follows results filed as active; . = not tested or not shown. Compounds with a hit are over-represented: about 4.3% of the library has one in this group of screens.

SMILES	NF-kB neuron act	FLuc stim CS	SDO1 yeast rescue	FLuc inhib CS	APP 5'UTR act	STAT1 act
O=C(O)c1cccc(N/N=C/c2cccs2)c1	15*	0.6	1.4	44	-9	46
O=c1c(Cl)c(Nc2cccc(Cl)c2)cnn1-c1nc2ccccc2s1	1.9	0.6	-1.1	40	116	150*
CCOC(=O)/C=C/C(=O)Nc1ccc(Oc2ccccc2)cc1	1.6	1.1	.	-10	-23	103
CC(=O)OCC(=O)Nc1ccc(Cl)cc1Cl	1	1.1	-0.15	-6	4	102
O=C(Nc1ccc(NC(=O)C2CC2)nc1)c1cccs1	1.2	0.9	0.81	6	31	117
O=C(CSc1nnc(CNC(=O)C23CC4CC(CC(C4)C2)C3)n1-c1ccc(F)cc1)Nc1ccccc1	1	1.1	-0.36	-6	11	104
Cc1nn(-c2nc3ccccc3s2)c(N)c1-c1ccc(Cl)cc1	1.8	0.9	-2.1	13	-8	126
Cc1cc(/C=C2/C(=O)NN(c3ccccc3)C2=O)c(C)n1-c1ccc(O)cc1	0.64	0	0.09	95*	117	119
CCOC(=O)c1c(-c2ccccc2)nc2ccc(C)cn12	2.2	0.9	-1.3	10	66	138*
CCCCOc1ncnc2c1[nH]c1ccc(OC)cc12	4.4*	0.9	0.19	11	69	137*
NNc1nc2c(F)cccc2s1	1.2	1	-0.06	-3	142*	146*
Nc1ccc2nc(-c3ccc(N)c(Cl)c3)[nH]c2c1	1.4	0.5	0.64	52*	59	132*
CCCOc1cccc(/C=N/NC(=O)c2csc(C)c2C)c1	1.2	0.8	-1.1	18	12	97
Cc1ccc(NC(=S)NNC(=O)c2ccccc2O)c(C)c1	0.8	0.9	.	10	-5	94
Cc1ccccc1-c1cc2c(nn1)-c1ccccc1C2=O	0.96	0.2	-0.9	77*	17	88
O=C(NCc1ccco1)c1ccc([N+](=O)[O-])o1	5.6*	1	.	0	-10	97
Cc1ccc2nsnc2c1NS(=O)(=O)c1c(C)ccc2nsnc12	1.1	1	-0.54	-4	11	102
O=C(Nc1cccnc1)c1ccc(NC(=O)c2ccco2)cc1	0.78	1	0.32	2	17	106
CCCCCC(=O)N/N=C/c1ccc(N(C)C)cc1	1.9	0.9	0.35	7	17	134*
Cc1ccc(NC2=C(N3CCOCC3)C(=O)c3ccccc3C2=O)cc1	1.8	0.4	-1.1	56*	151*	128
Cc1cc(C(=O)CSc2ccc3c(c2)OCCO3)c(C)n1C1CC1	2.5	0.9	-0.04	13	56	133*
O=C(NCc1cccs1)C1CC(=O)N(c2ccc(Cl)cc2)C1 (stereo unspecified)	1	1	.	-3	-5	104
O=C(Cc1csc(N2CCOCC2)n1)N/N=C/c1ccc(F)cc1	0.98	1	0.44	2	-1	90
Cc1sc2nc(CSCC(=O)N(CCC#N)c3ccccc3)[nH]c(=O)c2c1C	1.2	1	.	-5	12	92
COc1ccc2nc(-c3ccc(N)cc3)[nH]c2c1	1.7	0.4	-0.12	65*	-39	98
SMILES	NF-kB neuron act	FLuc stim CS	SDO1 yeast rescue	FLuc inhib CS	APP 5'UTR act	STAT1 act
CC1CC1C(=O)OCc1cc(=O)n2cc(Br)ccc2n1 (stereo unspecified)	2.1	0.9	-0.08	11	63	136*
CC(C)C(NS(=O)(=O)c1cccs1)C(=O)N1CCc2ccccc2C1 (stereo unspecified)	0.93	1	-1.2	-2	-2	98
COc1ccc(C(=O)NCCn2ccc3ccccc32)cc1	4*	0.9	0.97	7	91	116
COc1ccc(C2=NN3C(C2)c2ccccc2OC32C(=O)N(C)c3ccccc32)cc1 (stereo unspecified)	6*	1	-2.1	-1	187*	82
COc1ccc(OCC(=O)c2c(O)c3ccccc3oc2=O)cc1	0.99	0.9	0.06	12	-3	101
O=C(Nc1ccc2c3c(cccc13)CC2)c1ccc(Br)o1	2	1	-1.8	-3	16	131*
CC(=O)Nc1cccc(C(=O)N/N=C/c2ccccc2F)c1	2.7	0.7	0.09	35	47	143*
CCOC(=O)CSc1nnc(-c2ccc(Cl)cc2Cl)o1	2	0.4	0.22	56*	3	97
Cc1cccc(-c2c3c(=O)n(C)c(=O)n(C)c3c3nnc4ccccc4n23)c1	.	.	.	.	-10	108
C/C(=N\NC(=O)c1c(Br)cnn1C)c1ccc(NC(=O)c2ccc(F)cc2)cc1	1.3	1.1	.	-6	67	102
Cc1cc(N)n2ncc(-c3ccc(Cl)cc3)c2n1	2.1	1	-1.8	-5	96	140*
CC1CCN(C(=O)COC(=O)c2n[nH]c3ccccc23)CC1	2.5	0.5	0.53	55*	67	125
S=C(Nc1ccccc1)c1nc2ccccc2s1	2.4	0.9	-0.7	6	101	138*
CCOc1ccc(-c2ccc(SCC(=O)NCC3CCCO3)nn2)cc1 (stereo unspecified)	2.1	0.3	.	72*	69	117
CC1CCN(c2nc(-c3ccco3)c3c(c2C#N)CC(C)(C)OC3)CC1	1.4	1	-0.45	-3	-12	93
O=C(N/N=C\c1cccc(OC(=O)c2ccco2)c1)c1ccc2c(c1)OCO2	5.1*	0.3	-0.27	70*	83	118
O=C(CN(C(=O)CSc1nc2ccccc2o1)c1cccc(F)c1)NC1CCCCC1	1	1	-0.91	-3	3	102
COc1ccc(/C=C/C(=O)c2ccc3c(c2)OCO3)c(OC)c1	3.2	0.2	-1.2	78*	152*	129*
Cc1ccc(CSc2nnc(SCC(=O)N/N=C/C=C/c3ccco3)s2)cc1	0.9	0.8	1.2	16	-22	108
COCCn1c(C)cc(C(=O)COC(=O)c2ccc([N+](=O)[O-])o2)c1C	0.99	0.6	.	36	-3	94
O=C(O)COc1ccc(/C=C/c2ccc3cccc([N+](=O)[O-])c3n2)cc1	0.89	0.5	-0.13	50	10	90
COc1ccc2sc3ccccc3c(=O)c2c1	2.4	0.8	-0.98	24	42	132*
CC(=O)c1ccc2noc(-c3ccccc3)c2c1	1.2	1	.	-4	-10	102
CCNC(=O)Nc1nc2ccccc2s1	2.6	0.8	.	24	77	146*
Cc1ccc(-n2nnnc2CN2CCCCC2)cc1	.	1	.	-4	-4	96
COc1cc(SC)ccc1C(=O)NCCOc1ccc(F)cc1	3.2	1	-1.4	-4	53	135*
COC(=O)c1ccc(CSc2nc3ccccc3o2)cc1	3.8*	0.7	-0.16	26	126	92
CC(/C=N/NC(=O)Cn1nccc1C)=C\c1ccc(C(C)C)cc1	1.1	1	-0.01	-3	11	129*
CCCCn1c(=O)c(-[n+]2ccccc2)c([O-])c2ccccc21	1.3	1	-0.07	-3	-5	100

Source: PubChem BioAssay
